CHRM5 agonist = CHRM5 agonism in calcium assay; CHO-K1 hM5 cells, Fluo-8 calcium fluorescence; 0% DMSO wells, 100% maximal acetylcholine response; activation, % at 3 µM; P08912; 0.19% of 360,000 active;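 active = activation above the run's mean over test compounds plus 3 SD, cut at about 23% in these data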;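 note: signal is peak over basal fluorescence ratio across the kinetic read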
CHRM4 PAM = potentiates acetylcholine response at human M4 receptor | P08173 | 0.4% of 360,000 active | activation, % at 3 µM | CHO-K1 hM4/Gqi5, Fluo-8 calcium fluorescence, ACh EC20; 0% = ACh EC20, 100% = maximal ACh | AID 624126;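 active = activation above its plate's cutoff, the mean activation of sample wells plus 3 SD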
Target sequence (P08173 whole entry, looked up): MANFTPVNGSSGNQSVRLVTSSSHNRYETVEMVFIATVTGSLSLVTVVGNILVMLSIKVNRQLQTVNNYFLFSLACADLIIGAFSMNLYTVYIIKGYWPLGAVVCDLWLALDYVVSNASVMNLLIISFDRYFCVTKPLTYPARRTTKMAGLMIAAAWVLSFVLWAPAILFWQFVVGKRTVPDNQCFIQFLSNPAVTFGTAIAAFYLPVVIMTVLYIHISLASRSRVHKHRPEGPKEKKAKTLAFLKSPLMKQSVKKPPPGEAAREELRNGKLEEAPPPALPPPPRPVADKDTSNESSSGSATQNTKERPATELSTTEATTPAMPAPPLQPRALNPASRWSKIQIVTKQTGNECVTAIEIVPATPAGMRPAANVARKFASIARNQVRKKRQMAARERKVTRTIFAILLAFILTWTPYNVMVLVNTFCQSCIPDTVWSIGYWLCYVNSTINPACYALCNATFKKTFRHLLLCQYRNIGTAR
CHRM5 PAM = potentiates acetylcholine response at human M5 receptor. activation, % at 3 µM. 0.3% of 360,000 active. AID 624038. P08912. CHO-K1 hM5, Fluo-8 calcium, ACh EC20 PAM; 0% = ACh EC20, 100% = ACh EC100;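 active = activation above the run cutoff, the mean activation of all test compounds plus 3 SD, cut at about 18% in these data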
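System – CHO-K1 hM5 cells · Compound – 3 µM, single dose · Incubation – compound preincubation 140 s before EC20 acetylcholine addition · Technique – Fluo-8 calcium fluorescence · Measure – Max/basal fluorescence ratio as % of EC20–EC100 ACh window · Benchmarks – low control EC20 acetylcholine (0%), high control EC100 acetylcholine (100%) · Replication – singlicate, one well per test compound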
CHRM4 agonist = agonists of human muscarinic M4 receptor (CHRM4). AID 624127. activation, % at 3 µM. 0.14% of 360,000 active. CHO-K1 hM4/Gqi5, Fluo-8 calcium fluorescence; vehicle 0%, full acetylcholine response 100%. P08173;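 active = activation above the run mean over all test wells plus 3 SD, cut at about 32% in these data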;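 note: peak over basal fluorescence ratio per well then scaled between controls; 0% = DMSO wells and 100% = acetylcholine at EC100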
M5 antag = blocks acetylcholine activation of human M5 receptor; AID 624040; 0.59% of 360,000 active; P08912; inhibition, % at 3 µM; CHO-hM5 cells, Fluo-8 calcium fluorescence, ACh EC80;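 active = inhibition above a per-plate cutoff, the mean of that plate's test compounds plus 3 SD, cut at about 27% in these data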;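 note: 0% = acetylcholine EC80 with DMSO and 100% = DMSO without agonist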
M4 antag = antagonists of human muscarinic M4 receptor (CHRM4). P08173. CHO-hM4 cells, ACh EC80, Fluo-8 calcium fluorescence. inhibition, % at 3 µM. 0.73% of 360,000 active. AID 624125;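 active = inhibition above its plate's cutoff, the mean inhibition of sample wells plus 3 SD, cut at about 27% in these data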;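 note: 0% = acetylcholine EC80 with DMSO and 100% = DMSO without agonist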
An asterisk follows results filed as active; + = active, no number. The list is not random: actives were taken first. Their share in the collection is about 1.9%.

SMILES | CHRM5 agonist | CHRM4 PAM | CHRM5 PAM | CHRM4 agonist | M5 antag | M4 antag
COC(=O)C1(c2ccccc2)NC(c2cccs2)C2C(=O)N(C)C(=O)C21 (stereo unspecified) | -5 | -3 | 0 | 0 | -4 | 6
O=C1NN=C2CCCCCCC12 (stereo unspecified) | -6 | -12 | -34 | 1 | 24 | 91*
O=C(Nc1ccc(F)c(S(=O)(=O)N2CCOCC2)c1)C1CCCCC1 | 6 | -7 | -23 | 16 | 13 | -7
C=CCn1c(=O)c2c(nc3n2CC(C)CN3Cc2ccccc2)n(C)c1=O (stereo unspecified) | -5 | 5 | 5 | 1 | -13 | -14
CN(C(=O)c1ccc(NC(=O)Cc2ccc(NC(=O)C3CCCN(C(=O)CCc4ccccc4)C3)cc2)cc1)C1CC1 (stereo unspecified) | -3 | 1 | 6 | 0 | 1 | -7
Nc1nc(-c2ccccn2)nc(N)c1Cc1c(F)cccc1Cl | 5 | 10 | 19* | 1 | -3 | -4
O=C(C1CCN(Cc2ccc(Cl)cc2)CC1)N1CCN(C(c2ccccc2)c2ccccc2)CC1 | -8 | -18 | -19 | 0 | 44* | 74*
FC(F)(F)Sc1ccc(NC(=S)NCc2ccccc2)cc1 | 2 | -11 | -22 | 13 | 28* | 16
Cc1cc(C)cc(-n2cc[nH]c2=S)c1 | -5 | 1 | -1 | 1 | 3 | -8
CCOC(=O)C1CCN(C(=O)c2ccc(OC3CCN(C(=O)COC)CC3)cc2)CC1 | -4 | 20* | 6 | 1 | -16 | -5
CC(C)C(=O)Nc1ccc(C(=O)Nc2ccc(S(=O)(=O)N3CCOCC3)cc2)cc1 | -2 | -3 | 6 | 1 | 4 | -1
CCN1/C(=C/C=C/c2oc3ccc(-c4ccccc4)cc3[n+]2CC)Oc2ccc(-c3ccccc3)cc21 | + | -3 | -34 | + | 102* | 99*
CCN(CC)CCNC(=O)C12CC3CC(CC(C3)C1)C2 | -7 | -13 | -4 | 0 | -3 | 42*
O=C(Nc1ccc2c(c1)OCO2)Nc1ccc(Br)cn1 | 1 | 41* | -3 | 6 | 9 | 4
CCOc1ccc(N(CC(=O)NC2CC3CCC2C3)S(=O)(=O)c2ccc(C)cc2)cc1 (stereo unspecified) | -5 | 22* | 2 | -1 | 8 | -14
CC(C)(C)C(=O)/C=c1\s/c(=C\c2ccc(-c3ccc([N+](=O)[O-])cc3)o2)c(=O)n1CC(=O)NC(N)=O | 9 | -9 | -12 | 9 | 32* | 17
Cc1ccc(NC(=O)c2ccc(NCc3ccc(F)cc3)nc2)cc1 | -3 | 0 | -18 | 6 | 32* | 3
CCOC(=O)[C@]12CCC=C1N(Cc1ccc(Cl)cc1Cl)C(=O)[C@H](CC(=O)NCC1CCCCC1)C2 | -3 | -1 | -2 | -1 | -2 | 0
CCC(CC)c1nnc(NC(=O)CCc2ccc(OC)cc2)s1 | 8 | 2 | 5 | 1 | 2 | -13
CC1CCCC(C)N1C(=O)CN1C(=O)C(C)(C)Oc2ccc(C(=O)NC3CCCC3)cc21 (stereo unspecified) | 3 | 2 | -6 | 4 | 10 | 26*
Cc1ccc(OCc2nc(-c3ccc(-n4cccc4)cc3)no2)cc1C | 0 | 3 | -2 | -1 | 9 | -12
O=Cc1ccccc1OCCOc1ccccc1C=O | -5 | -11 | -21 | 1 | 21 | 27*
O=c1[nH]c(C2CCN(S(=O)(=O)c3ccc([N+](=O)[O-])cc3)CC2)nc2c1nnn2Cc1ccccc1 | -3 | -2 | 4 | 2 | 6 | 7
O=C(NCCO)c1ccc(-c2ccc3nncn3c2)cc1 | -1 | 8 | -5 | 0 | 9 | 4
CC1=C2C3OC(=O)C(C)C3CCC2(C)C=CC1=NO (stereo unspecified) | -3 | -4 | -2 | 4 | 15 | 5
COCC(=O)N(Cc1cc2cc(C)ccc2[nH]c1=O)c1ccccc1 | 0 | 23* | 6 | 2 | -2 | -21
Cc1ccc(-c2cc(C(=O)Nc3cnn(C45CC6CC(CC(C6)C4)C5)c3)no2)cc1 | 2 | 11 | 4 | 4 | -3 | 3
